Assay results from ChEMBL document CHEMBL1671663, “In vivo characterization of the peptide deformylase inhibitor LBM415 in murine infection models” (Antimicrob Agents Chemother, 2009).
Values after ≈ are worked out from the molar mass of the structure shown.

Tests used:
Type in all cases: functional
Streptococcus pneumoniae [1] = assay: Antimicrobial activity against Streptococcus pneumoniae ATCC 6303 by broth microdilution method
Summary of the method: (§1)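 MICs determined by broth microdilution following CLSI guidelines. Inocula came from overnight Mueller-Hinton broth (ATCC 49951, NB01021) or overnight Trypticase soy agar culture (ATCC 6301). ATCC 6303 and ATCC 700677 came from a 5-h log culture in Todd-Hewitt broth–30% horse serum.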

Streptococcus pneumoniae [2] = assay: Antimicrobial activity against Streptococcus pneumoniae ATCC 6301 by broth microdilution method; summary of the method: as §1
Streptococcus pneumoniae [3] = assay: Antimicrobial activity against multiple drug-resistant Streptococcus pneumoniae ATCC 700677 by broth microdilution method; summary of the method: as §1
Streptococcus pneumoniae [4] = assay: Antimicrobial activity against Streptococcus pneumoniae ATCC 6303 infected in po dosed BALB/c mouse pneumonia model assessed as complete eradication of bacteria administered twice daily 3 days starting 16 hrs post infection; settings: Streptococcus pneumoniae, ATCC 6303, po
Summary of the method: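 Anesthetized (ketamine/xylazine) female BALB/c mice (19 to 22 g) inoculated intranasally with 50 µl log-phase culture (1.4 × 10^5 CFU/mouse). Oral treatment, six mice per group, at 16, 27, 40, 51, 64 and 75 h postinfection; vehicle controls. Lungs harvested one day after last dose, homogenized, plated; log10 CFU/lung. Deaths assigned 9 log10 CFU/lung; Kruskal-Wallis with Dunn's test versus control.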

Staphylococcus aureus [5] = assay: Antimicrobial activity against methicillin-resistant Staphylococcus aureus NB01021 by broth microdilution method; summary of the method: as §1
Staphylococcus aureus [6] = assay: Antimicrobial activity against methicillin-susceptible Staphylococcus aureus ATCC 49951 by broth microdilution method; summary of the method: as §1
Staphylococcus aureus [7] = assay: Antimicrobial activity against methicillin-susceptible Staphylococcus aureus ATCC 13709 by broth microdilution method
Summary of the method: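 MIC by broth microdilution following CLSI guidelines.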

Staphylococcus aureus [8] = assay: Antimicrobial activity against methicillin-resistant Staphylococcus aureus NB01021 infected in sc dosed BALB/c mouse administered 0, 4, 23 hrs post infection
Summary of the method: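 Female BALB/c mice (19–23 g) infected intraperitoneally with MRSA NB01021 in 5% hog gastric mucin, 2.1 × 10^7 to 2.8 × 10^7 CFU/mouse (0.3 ml), 10–100× minimal lethal dose. Three dose levels, groups of 5–6; vehicle controls. Treatment 0, 4 and 23 h post-infection. Observed 8 days; ED50 with 95% CI by probit analysis of day-8 survival.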

Streptococcus pneumoniae [9] = assay: Antimicrobial activity against multiple drug resistant Streptococcus pneumoniae ATCC 700677 infected in po dosed BALB/c mouse administered twice daily for 3 days; settings: ATCC 700677, po, 72 h
Summary of the method: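 Female BALB/c mice (19–23 g) infected intraperitoneally with ATCC 700677 from a 5-h Todd-Hewitt–30% horse serum log culture, suspended in 5% hog mucin, 1.5 × 10^7 to 2 × 10^7 CFU/mouse. Groups of 5–6, typically three dose levels; vehicle controls. Dosed 1, 5, 17, 27, 42, 51 h post-infection. ED50 from day-8 survival by probit analysis, with 95% CI.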

Staphylococcus aureus [10] = assay: Antimicrobial activity against methicillin susceptible Staphylococcus aureus ATCC 13709 infected in sc dosed NMRI mouse treated 1 and 5 hrs post infection; settings: ATCC 13709, sc
Summary of the method: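 Systemic infection: ATCC 13709 grown overnight in tryptic soy broth and suspended in 0.86% NaCl. Given intraperitoneally at 7.3 × 10^7 to 2 × 10^8 CFU/mouse, 10–100× the minimal lethal dose, 0.3 ml/mouse. Groups of 5–6 mice, typically three dose levels; controls got vehicle. Dosed 1 and 5 h post-infection. Survival followed 8 days; ED50 (protection of 50%) with 95% CI by probit analysis of day-8 survival.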

Staphylococcus aureus [11] = assay: Antimicrobial activity against methicillin susceptible Staphylococcus aureus ATCC 49951 infected in sc dosed NMRI mouse treated 1 and 5 hrs post infection; settings: ATCC 49951, sc
Summary of the method: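 Intraperitoneal infection (0.3 ml/mouse, 10 to 100 times minimal lethal dose) with inoculum in 0.86% NaCl; ATCC 49951 grown overnight in Mueller-Hinton broth (1.7 × 10^7 to 2.2 × 10^7 CFU/mouse), ATCC 13709 in tryptic soy broth (7.3 × 10^7 to 2 × 10^8 CFU/mouse). Groups of 5 to 6 mice, typically three doses, treated 1 and 5 h postinfection; vehicle controls. ED50 by probit analysis of day-8 survival.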

Row | Compound | MIC (Streptococcus pneumoniae [1]) [µg/mL] | MIC (Streptococcus pneumoniae [2]) [µg/mL] | MIC (Streptococcus pneumoniae [3]) [µg/mL] | ED50 (Streptococcus pneumoniae [4]) [mg/kg] | MIC (Staphylococcus aureus [5]) [µg/mL] | MIC (Staphylococcus aureus [6]) [µg/mL] | MIC (Staphylococcus aureus [7]) [µg/mL] | ED50 (Staphylococcus aureus [8]) [mg/kg] | ED50 (Streptococcus pneumoniae [9]) [mg/kg] | ED50 (Staphylococcus aureus [10]) [mg/kg] | ED50 (Staphylococcus aureus [11]) [mg/kg]
1 | COc1c(N2C[C@@H]3CCCN[C@@H]3C2)c(F)cc2c(=O)c(C(=O)O)cn(C3CC3)c12 [MOXIFLOXACIN] | 0.5 (≈ 1.25 µM) | 0.5 (≈ 1.25 µM) | ≤ 0.06 | 14.3 | 1 (≈ 2.49 µM) | 0.06 (≈ 0.149 µM) | ≤ 0.03 |  |  |  | 
2 | CC1(C)S[C@@H]2[C@H](NC(=O)Cc3ccccc3)C(=O)N2[C@H]1C(=O)O [PENICILLIN G] | 0.06 (≈ 0.179 µM) | 0.03 (≈ 0.0897 µM) | 32 (≈ 95.7 µM) |  | 64 (≈ 191 µM) | ≤ 0.125 | ≤ 0.125 | > 135 |  |  | 
3 | CC1(C)S[C@@H]2[C@H](NC(=O)COc3ccccc3)C(=O)N2[C@H]1C(=O)O [PENICILLIN V] |  |  |  |  |  |  |  |  | > 60 |  | 
4 | CC[C@H]1OC(=O)[C@H](C)C(=O)[C@H](C)[C@@H](O[C@@H]2O[C@H](C)C[C@H](N(C)C)[C@H]2O)[C@](C)(OC)C[C@@H](C)C(=O)[C@H](C)[C@H]2N(CCCCn3cnc(-c4cccnc4)c3)C(=O)O[C@]12C [TELITHROMYCIN] | ≤ 0.125 | ≤ 0.125 | ≤ 0.25 |  | > 64 | 0.25 (≈ 0.308 µM) | ≤ 0.125 |  | 13.2 |  | 
5 | CN[C@H](CC(C)C)C(=O)N[C@H]1C(=O)N[C@@H](CC(N)=O)C(=O)N[C@H]2C(=O)N[C@H]3C(=O)N[C@H](C(=O)N[C@H](C(=O)O)c4cc(O)cc(O)c4-c4cc3ccc4O)[C@H](O)c3ccc(c(Cl)c3)Oc3cc2cc(c3O[C@@H]2O[C@H](CO)[C@@H](O)[C@H](O)[C@H]2O[C@H]2C[C@](C)(N)[C@H](O)[C@H](C)O2)Oc2ccc(cc2Cl)[C@H]1O [VANCOMYCIN] | 0.5 (≈ 0.345 µM) | 0.5 (≈ 0.345 µM) | ≤ 0.125 |  |  |  |  | 2.5 |  | 2.8 | 1.5
